Key:
[1] = Intrinsic and predicted hepatic clearance in mouse liver microsomes; assay type: in vitro ADME; conditions: for CLint scaled / Predicted hepatic clearance mCLHEP: mouse, liver microsomes
Outline: (§1)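 Part of an outsourced Tier 1 in vitro DMPK panel. Intrinsic clearance was measured in liver microsomes from the species named in each line and scaled. Predicted hepatic clearance was derived from the same microsomal experiments.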

[2] = Intrinsic and predicted hepatic clearance in human liver microsomes; assay type: in vitro ADME
Outline: as §1

GIRK1/2 = target: T1, GIRK1/2 (Homo sapiens, UniProt P48051+P48549); assay: Thallium flux assay, GIRK1/2 expressing HEK293 cells; assay type: cell-based; conditions: for Selectivity GIRK1/2 vs GIRK1/4 (in words): thallium flux; for Loss of GIRK1/2 potency/activity relative to 15a: compared with parent amide/phenyl compound 15a
T1 sequence (P48549 1-501): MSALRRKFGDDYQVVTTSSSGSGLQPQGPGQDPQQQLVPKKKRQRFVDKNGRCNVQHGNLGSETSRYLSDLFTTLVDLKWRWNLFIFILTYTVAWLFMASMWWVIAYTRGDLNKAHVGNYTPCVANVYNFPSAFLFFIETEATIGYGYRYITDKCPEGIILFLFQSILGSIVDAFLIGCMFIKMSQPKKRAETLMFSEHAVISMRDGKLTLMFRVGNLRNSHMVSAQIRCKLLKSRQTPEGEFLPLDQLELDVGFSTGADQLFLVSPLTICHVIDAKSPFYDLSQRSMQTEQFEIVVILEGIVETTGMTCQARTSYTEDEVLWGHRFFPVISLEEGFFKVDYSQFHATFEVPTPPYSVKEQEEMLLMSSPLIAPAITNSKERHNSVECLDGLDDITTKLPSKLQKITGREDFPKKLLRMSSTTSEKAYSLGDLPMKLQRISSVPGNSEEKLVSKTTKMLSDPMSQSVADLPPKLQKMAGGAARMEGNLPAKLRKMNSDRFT
T1 sequence (P48051 1-423): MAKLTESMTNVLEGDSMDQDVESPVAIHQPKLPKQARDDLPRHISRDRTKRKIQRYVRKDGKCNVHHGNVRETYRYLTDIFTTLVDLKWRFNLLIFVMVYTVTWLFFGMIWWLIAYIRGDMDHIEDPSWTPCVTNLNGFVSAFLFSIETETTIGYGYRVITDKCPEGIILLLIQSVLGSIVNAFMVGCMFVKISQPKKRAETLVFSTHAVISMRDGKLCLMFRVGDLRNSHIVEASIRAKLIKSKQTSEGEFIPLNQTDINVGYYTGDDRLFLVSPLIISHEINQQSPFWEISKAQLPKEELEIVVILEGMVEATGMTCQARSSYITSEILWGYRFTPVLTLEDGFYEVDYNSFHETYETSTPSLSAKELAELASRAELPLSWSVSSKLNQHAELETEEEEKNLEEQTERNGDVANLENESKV

[3] = Plasma unbound fraction, mouse plasma; assay type: in vitro ADME
[4] = Stability in Human Liver S9 fractions; assay type: in vitro ADME

CLint scaled [1] [mL/min/kg]	CLint scaled ([2]; human, liver microsomes) [mL/min/kg]	Structure (SMILES)	further results
723	77.3	Cc1cc(NC(=O)Cn2nnc(-c3ccccc3)n2)n(C2CCC(F)(F)CC2)n1 [15d]	
489	99.9	Cc1cc(NC(=O)Cn2nnc(-c3ccc(Cl)c(Cl)c3)n2)n(C2CCCCC2)n1 [16d]	
> 5930	753	Cc1cc(NC(=O)Cn2nnc(-c3ccccc3)n2)n(CC2CCCCC2)n1 [15q]	Selectivity GIRK1/2 vs GIRK1/4 (in words) (GIRK1/2): lost selectivity between GIRK1/2 and GIRK1/4
		Cc1cc(NC(=O)Cn2nnc(-c3cccnc3)n2)n(C2CCCCC2)n1 [16a]	Loss of GIRK1/2 potency/activity relative to 15a (GIRK1/2): > 20 fold
		Cc1cc(NC(=O)Nc2ccc(F)c(F)c2)n(Cc2ccccc2)n1 [compound 1, reference compound]	Selectivity GIRK1/2 vs GIRK1/4 (in words) (GIRK1/2): activate GIRK1/2 preferentially over GIRK1/4
3490	209	Cc1cc(NC(=O)Cn2nncc2-c2ccccc2)n(C2CCCCC2)n1 [17b]	
> 5930	346	Cc1cc(NC(=S)Cn2nnc(-c3ccccc3)n2)n(C2CCCCC2)n1 [15b]	Predicted hepatic clearance mCLHEP [1]: >88.7 mL/min/kg; Loss of GIRK1/2 potency/activity relative to 15a (GIRK1/2): ~7 fold; Recovery in mouse plasma (in words) [3]: poor recovery
		Cc1cc(NC(=O)Cn2ccc(-c3ccccc3)n2)n(C2CCCCC2)n1 [17e]	GIRK1/2 potency, fold less potent than 17f (GIRK1/2; 17e vs 17f): ~ 8 fold
		Cc1cc(NC(=O)Cn2nnc(-c3ccccn3)n2)n(C2CCCCC2)n1 [16b]	Loss of GIRK1/2 potency/activity relative to 15a (GIRK1/2): > 20 fold
2710	162	Cc1cc(NC(=O)Cn2nnc(-c3cccc(F)c3)n2)n(C2CCCCC2)n1 [16g]	Selectivity GIRK1/2 vs GIRK1/4 (in words) (GIRK1/2): more selective for GIRK1/2 vs. GIRK1/4
2920	186	Cc1cc(NC(=O)Cn2nnc(-c3ccccc3)n2)n(C2CCCCC2)n1 [15a]	
< 49.5	< 23.1	Cc1cc(NC(=O)Cn2nnc(-c3ccccc3)n2)n(C2CCS(=O)(=O)C2)n1 (stereo not shown) [15k]	Stability in mouse liver microsomes (in words) [1]: stable; Predicted hepatic clearance mCLHEP [1]: <31.9 mL/min/kg; Stability in human liver microsomes (in words) [2]: stable; Predicted hepatic clearance hCLHEP ([2]; human, liver microsomes): <10.7 mL/min/kg; Stability in human S9 fractions (in words) [4]: stable; CLHEP in Human Liver S9 fractions ([4]; human liver S9): <1.0 mL/min/kg; CLint scaled ([4]; human, liver S9 fractions): 2.6 mL/min/kg
596	54.6	Cc1cc(NC(=O)Cn2cc(-c3ccccc3)nn2)n(C2CCCCC2)n1 [17a]	
